Measured values gathered from unrelated publications.
Lines come from different studies, so protocols differ.
CA2: Carbonic anhydrase 2 (CA2, Homo sapiens, UniProt P00918)
MMP8: Neutrophil collagenase (MMP8, Homo sapiens, UniProt P22894)

| SMILES | target | read-out | action | method | concentration | inhibition [%] |
| --- | --- | --- | --- | --- | --- | --- |
| Cn1cc(-c2cc(F)cc(N3CCn4c(cc5c4CCCC5)C3=O)c2CO)cc(Nc2ccc(N3CCN(C4COC4)CC3)cn2)c1=O | Serine/threonine-protein kinase WNK2 (WNK2, Homo sapiens, UniProt Q9Y3S1) | enzyme activity | inhibitor | – | 0.1 µM | -12 |
| CC(C)=CCCC1(C)C=Cc2c(O)c3c(c(CC=C(C)C)c2O1)OC12C(=CC4CC1C(C)(C)OC2(C/C=C(/C)C(=O)O)C4O)C3=O (centres unmarked) | N-lysine methyltransferase KMT5A (KMT5A, Homo sapiens, UniProt Q9NQR1) | cell-free assay | – | – | 10 µM | 7 |
| CCN(CC)CCCC[C@H](NC(=O)[C@H](CC(C)C)NC(=O)[C@H](C)NC(=O)[C@H](Cc1ccccc1)NC(=O)c1ccc(C(C)(C)C)cc1)C(=O)N[C@@H](CO)C(=O)OC | Delta-type opioid receptor (OPRD1, Homo sapiens, UniProt P41143) | ligand displacement | – | radioligand | 10 µM | 29 |
| COCc1c(-c2cc3cc(C)cc(OC)c3s2)c2c(N)ncnn2c1CN1CCNC(=O)C1 | CA2 | enzyme activity | inhibitor | – | 10 µM | 44 |
| C[C@H](C(=O)N[C@H]1COc2ccccc2[C@@H]1S(C)(=O)=O)c1ccc(F)cc1 | CA2 | enzyme activity | inhibitor | – | 10 µM | 8 |
| N=C(N)c1ccc2cc(OC(=O)c3ccc(N=C(N)N)cc3)ccc2c1 | MMP8 | enzyme activity | inhibitor | – | 10 µM | 0 |
| O=C(Nc1cccnn1)N1CCN([C@@H]2CCOc3cc(C(F)(F)F)ccc32)CC1 | cGMP-dependent 3',5'-cyclic phosphodiesterase (PDE2A, Homo sapiens, UniProt O00408) | enzyme activity | inhibitor | – | 20 µM | 3 |
| COc1ccc(S(=O)(=O)N(CC(=O)NO)CC(C)C)cc1 | MMP8 | enzyme activity | inhibitor | – | 1 µM | 91 |
| COc1ccc(S(=O)(=O)N2CCCCC2)cc1C | Androgen receptor (AR, Homo sapiens, UniProt P10275) | ligand displacement | – | radioligand | 10 µM | < 30 |
| Cc1ncc(C)n2nc(/C=C/c3nc(N4CCCC4)cc(N4CCOCC4)n3)nc12 | 5-hydroxytryptamine receptor 1D (Htr1d, Rattus norvegicus, UniProt P28565) | ligand displacement | – | – | 10 µM | -1 |
| Cn1cc(-c2cccc(N3CCc4c(sc5c4CC(C)(C)C5)C3=O)c2CO)cc(Nc2ccncn2)c1=O | G protein-coupled receptor kinase 3 (GRK3, Homo sapiens, UniProt P35626) | enzyme activity | inhibitor | – | 1 µM | 16 |
| NC(CO)C(=O)N/N=C/c1ccc(O)c(O)c1 (centres unmarked) | Genome polyprotein, protease (Coxsackievirus B3, UniProt P03313) | enzyme activity | inhibitor | FRET | 50 µM | 55.9 |
| O=C(O)Cc1ccccc1Nc1c(Cl)cccc1Cl | Histone acetyltransferase p300 (EP300, Homo sapiens, UniProt Q09472) | enzyme activity | inhibitor | mobility shift | 1.25 mM | > 50 |
| C#Cc1n[nH]c2c(-c3cn([C@@H](C)c4ccccn4)c(=O)[nH]c3=O)cc(F)cc12 | cAMP-dependent protein kinase catalytic subunit alpha (PRKACA, Homo sapiens, UniProt P17612) | enzyme activity | inhibitor | – | 0.1 µM | 5.1 |
